Measurements: ChEMBL document CHEMBL2331364, “A synthetic dolastatin 10 analogue suppresses microtubule dynamics, inhibits cell proliferation, and induces apoptotic cell death” (J Med Chem, 2013)
Calls of active or inactive are those of the source. The calls are words filed in the database; no cut-off is given here.

Experiments:
Homo sapiens [1] = species on record: Homo sapiens; experiment: Inhibition of microtubule (unknown origin) GTPase activity using GTP as substrate assessed as reduction of inorganic phosphate release at 10 uM incubated for 10 mins prior to substrate addition measured after 10 mins by ammonium molybdate malachite green assay relative to control
In short: (§1)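 GTP (1 mM) was added and the mixture polymerized at 37 °C for 10 min. Reactions were stopped with perchloric acid, and released phosphate was measured by ammonium molybdate–malachite green.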

HeLa [2] = experiment: Induction of mitotic microtubule depolymerization in human HeLa cells at 7 nM after 24 hrs by Hoechst 33258 dye-based fluorescence microscopy relative to control; format: cell-based
HeLa [3] = experiment: Induction of mitotic microtubule depolymerization in human HeLa cells assessed as multipolar spindle formation at 30 nM after 24 hrs by Hoechst 33258 dye-based fluorescence microscopy; format: cell-based
HeLa [4] = experiment: Induction of apoptosis in human HeLa cells assessed as apoptotic cells at 35 nM after 24 hrs by annexin V-FITC/propidium iodide staining-based FACS analysis; format: functional
In short: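 HeLa cells were exposed to 35 nM for 10 or 24 h, stained with annexin V and propidium iodide using a kit, and apoptotic cells were quantified by FACS. Nocodazole (700 nM) served as comparator.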

HeLa [5] = experiment: Induction of apoptosis in human HeLa cells assessed as early apoptotic cells at 7 to 15 nM after 24 hrs by annexin V/propidium iodide staining-based FACS flow cytometry; format: functional, cell-based
In short: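 HeLa cells were grown with vehicle (0.1% DMSO) or 7, 15 and 30 nM for 24 h and stained with an annexin V/propidium iodide kit. Stage was scored as annexin V-positive with weak PI (early/mid) or positive for both (late).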

MCF7 [6] = experiment: Inhibition of microtubule (unknown origin) dynamics in GFP-tubulin transfected human MCF7 cells assessed as microtubule shortening rate at 15 nM by confocal laser scanning microscopy (reference value: 16.4 +/- 5 um/min); format: cell-based
In short: (§2)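 EGFP-tubulin-transfected MCF-7 cells grown in EMEM with 10% FBS at 37 °C in 5% CO2, exposed to 15 nM compound (DMSO vehicle) or vehicle. Individual microtubules were followed by time-lapse confocal laser scanning microscopy and life-history traces were recorded. Kinetic parameters were derived from these traces, 20 microtubules per condition. Significance was tested by one-way ANOVA.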

HeLa [7] = experiment: Inhibition of microtubule-kinetochore tension in human HeLa cells assessed as Mad2 accumulation at kinetochoric region at 15 to 45 nM after 24 hrs by Hoechst 33258 dye-based Hec1 staining assay; format: cell-based
[8] = (§3) Inhibition of goat brain tubulin polymerization incubated for 20 mins prior to GTP addition measured for 30 mins by 90 degree light scattering-based fluorescence spectrophotometric method; design: species or system Capra hircus
In short: (§4)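 Goat brain tubulin (10 μM) was preincubated with compound (5 μM; or 1, 5, 7, 10 μM) in 1 M monosodium glutamate, 3 mM MgCl2, 1 mM EGTA, 25 mM Pipes pH 6.8 on ice for 20 min. GTP (1 mM) was then added and assembly followed by 90° light scattering at 400 nm for 30 min at 37 °C. Experiment run twice.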

Capra hircus = species on record: Capra hircus; experiment: as §3; in short: as §4
HeLa [9] = experiment: Induction of apoptosis in human HeLa cells assessed as caspase-3 dependent PARP cleavage at 30 nM after 24 hrs by Western blot analysis; format: functional, cell-based
In short: (§5)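 HeLa cells were treated with vehicle or 30 nM for 24 h and washed twice in PBS. Lysates were Western blotted with antibodies to JNK1, phospho-JNK, procaspase-3 and PARP.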

HeLa [10] = experiment: Induction of apoptosis in human HeLa cells assessed as activated JNK1 level at 30 nM after 24 hrs by Western blot analysis relative to control; format: functional, cell-based; in short: as §5
HeLa [11] = experiment: Inhibition of mitosis in human HeLa cells assessed as mitotic index ratio at 15 nM after 48 hrs by Hoechst 33258 DNA staining assay (reference value: 3); format: functional
In short: (§6)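 HeLa cells were treated with vehicle or 7, 15 or 30 nM compound for 24 or 48 h. DNA was stained with Hoechst 33258, and mitotic cells were counted by fluorescence microscopy to give the mitotic index, compared against vehicle-treated cells.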

MCF7 [12] = experiment: Inhibition of microtubule (unknown origin) dynamics in GFP-tubulin transfected human MCF7 cells assessed as microtubule growth time at 15 nM by confocal laser scanning microscopy (reference value: 0.9 +/- 0.1 min); format: cell-based; in short: as §2
HeLa [13] = experiment: Induction of interphase microtubule depolymerization in human HeLa cells at 30 nM after 24 hrs by Hoechst 33258 dye-based fluorescence microscopy; format: cell-based
MCF7 [14] = experiment: Inhibition of microtubule (unknown origin) dynamics in GFP-tubulin transfected human MCF7 cells assessed as microtubule catastrophe events at 15 nM by confocal laser scanning microscopy (reference value: 4 +/- 1.2 events/min); format: cell-based; in short: as §2
HeLa [15] = experiment: Inhibition of microtubule-kinetochore tension in human HeLa cells assessed as BubR1 accumulation at kinetochoric region at 15 to 45 nM after 24 hrs by Hoechst 33258 dye-based Hec1 staining assay; format: cell-based
MCF7 [16] = experiment: Cytotoxicity against human MCF7 cells after 24 to 48 hrs by trypan blue assay; format: functional, cell-based
In short: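 Cells were seeded at 1 × 10^5 cells/mL, grown 24 h at 37 °C in 5% CO2, then given vehicle (0.1% DMSO) or 1–80 nM for a further 24 or 48 h. Attached plus floating cells were counted after trypan blue staining. Percent inhibition was plotted against concentration to give IC50. Average of three independent experiments.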

Tubulin (Capra hircus) = experiment: Inhibition of goat brain microtubule GTPase activity using GTP as substrate assessed as reduction of inorganic phosphate release at 5 uM incubated for 10 mins prior to substrate addition measured after 10 mins by ammonium molybdate malachite green assay relative to control
HeLa [17] = experiment: Induction of interphase microtubule depolymerization in human HeLa cells at 7 nM after 24 hrs by Hoechst 33258 dye-based fluorescence microscopy relative to control; format: cell-based
MCF7 [18] = experiment: Inhibition of microtubule (unknown origin) dynamics in GFP-tubulin transfected human MCF7 cells assessed as increase in microtubule pause time at 15 nM by confocal laser scanning microscopy relative to control; format: cell-based; in short: as §2
MCF7 [19] = experiment: Inhibition of microtubule (unknown origin) dynamics in GFP-tubulin transfected human MCF7 cells assessed as decrease in microtubule catastrophe frequency at 15 nM by confocal laser scanning microscopy relative to control; format: cell-based
In short: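 EGFP-tubulin transfected MCF-7 cells were treated with vehicle or 15 nM, and individual microtubules were tracked by confocal laser scanning microscopy, 20 microtubules per condition. Life-history parameters were derived as previously described. Significance was tested by one-way ANOVA.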

HeLa [20] = experiment: Cell cycle arrest in human HeLa cells assessed as accumulation at G2/M phase at 30 nM after 24 hrs by propidium iodide staining-based flow cytometry (reference value: 4%); format: functional
Homo sapiens [21] = species on record: Homo sapiens; experiment: Inhibition of microtubule (unknown origin) GTPase activity using GTP as substrate assessed as reduction of inorganic phosphate release at 20 uM incubated for 10 mins prior to substrate addition measured after 10 mins by ammonium molybdate malachite green assay relative to control; in short: as §1
HeLa [22] = experiment: Inhibition of mitosis in human HeLa cells assessed as mitotic index ratio at 30 nM after 48 hrs by Hoechst 33258 DNA staining assay (reference value: 3); format: functional; in short: as §6

In the case of `CC[C@H](C)[C@@H]([C@@H](CC(=O)NC[C@H]1O[C@H](C(=O)NCCc2ccccc2)[C@@H](OC)[C@@H]1OC)OC)N(C)C(=O)[C@@H](NC(=O)[C@@H](NC)C(C)C)C(C)C`, the inhibition (Homo sapiens [1]) is reported as 50%, the Activity (HeLa [2]) is reported as “inactive” and the Activity (HeLa [3]) is reported as “Active”. The Activity (HeLa [4]) was 65.3%, the Activity (HeLa [5]) was “Active” and the Activity (MCF7 [6]) was 12 um/min. For the same molecule, the Activity (HeLa [7]) was “Active”, the IC50 [8] was 6 µM and the inhibition (Capra hircus) was “Dose-dependent effect”. For the same molecule, the Activity (HeLa [9]) was “Active”, the Activity (HeLa [10]) was “Active” and the Ratio (HeLa [11]) was 11. For the same molecule, the TIME (MCF7 [12]) was 0.00833 h, the Activity (HeLa [13]) was “Active” and the Activity (MCF7 [14]) was 3 min⁻¹. The Activity (HeLa [15]) was “Active”, the IC50 (MCF7 [16]) was 0.015 µM and the inhibition (Tubulin (Capra hircus)) was 42%. The Activity (HeLa [17]) was “inactive”, the inhibition (MCF7 [18]) was 50% and the inhibition (MCF7 [19]) was 32%. The Activity (HeLa [20]) was 9%, the inhibition (Homo sapiens [21]) was 54% and the Ratio (HeLa [22]) was 16.
